Screening data: PubChem BioAssay, several laboratories
An excerpt weighted towards active compounds, which were near 7.2% of everything screened.
DAT uptake mod: modulates human dopamine transporter uptake under cocaine | LLC-PK1 hDAT cells, [14C]-dopamine uptake with cocaine IC80; actives deviate in either direction | B-score at 10 µM | 110,000 tested, 1.3% active;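 active = Z score or B-score, a plate-position-corrected score, falls beyond the plate's 99.7% confidence bounds, in either direction; inactive = both scores lie inside the 99.7% bounds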;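 note: scored against the spread of the other compound wells on the same plate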
Target sequence (Q01959 whole entry, looked up): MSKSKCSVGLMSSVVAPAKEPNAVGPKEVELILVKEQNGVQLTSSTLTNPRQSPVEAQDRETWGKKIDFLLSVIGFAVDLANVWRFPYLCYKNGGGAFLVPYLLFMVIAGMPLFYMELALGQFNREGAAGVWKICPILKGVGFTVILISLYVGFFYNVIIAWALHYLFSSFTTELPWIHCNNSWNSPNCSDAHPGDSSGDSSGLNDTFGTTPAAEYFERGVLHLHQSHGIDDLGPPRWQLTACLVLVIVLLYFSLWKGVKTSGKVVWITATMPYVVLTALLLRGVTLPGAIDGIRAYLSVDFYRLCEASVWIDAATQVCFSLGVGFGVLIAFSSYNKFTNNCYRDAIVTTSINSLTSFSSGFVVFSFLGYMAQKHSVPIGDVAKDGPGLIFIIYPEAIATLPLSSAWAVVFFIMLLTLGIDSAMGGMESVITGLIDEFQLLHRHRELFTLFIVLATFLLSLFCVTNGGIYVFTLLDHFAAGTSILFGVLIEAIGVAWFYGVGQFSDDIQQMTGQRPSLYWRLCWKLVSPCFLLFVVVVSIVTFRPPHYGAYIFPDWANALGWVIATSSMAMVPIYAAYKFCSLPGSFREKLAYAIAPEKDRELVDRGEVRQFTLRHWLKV
D1 allo mod: D1 dopamine receptor (human) allosteric modulation | P21728 | HEK293 D1, CRE-luciferase, dopamine EC30 potentiation; actives deviate in either direction | B-score at 10 µM | 58,000 tested, 5.9% active | AID 641;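 active = luminescence count or its row- and column-corrected plate score outside the 99.7% band of the plate's sample wells, on either side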
M1 antagonist: M1 muscarinic receptor (rat) antagonism. P08482. CHO-M1 cells, Fluo-4 calcium, ACh EC80 antagonist mode; hits give low values. B-score at 10 µM. 64,000 tested, 3.4% active. AID 628;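 active = calcium fluorescence response, raw or row-and-column corrected B-score, differing from the plate sample mean either way at a set confidence level, mostly lower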
BAP1 inh: human BAP1 deubiquitinase inhibition; Q92560; recombinant BAP1, Ub-AMC hydrolysis fluorescence kinetic; hits give low values; calls only at 20 µM; 72,000 tested, 0.48% active; AID 436;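 active = activity remaining at or below 50% of control, provided the compound also passes the data quality filters; inactive = the rest, including low values that fail the filters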;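 note: 100% = DMSO wells rate and 0% = substrate alone blank rate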
M1 ag: agonists of M1 muscarinic receptor. CHO-M1 cells, Fluo-4 calcium fluorescence, agonist mode; hits give high values. AID 626. B-score at 10 µM. 64,000 tested, 3% active;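 active = fluorescence rise, raw or as B-score row- and column-corrected plate score, outside the 99.7% band of its plate's samples, either direction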
HEK293 NFkB inh: lowers PMA/ionomycin-induced NF-kB signal in HEK293 cells; HEK-293 NF-kB luciferase reporter, luminescence; inhibition, % at 3 µM; 62,000 tested, 0.21% active; AID 465;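 active = inhibition above the mean of all tested compounds plus 3 SD, cut at about 40% in these data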;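 note: 0% = stimulated DMSO wells and 100% = 10 µM reference inhibitor 5653914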
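Timing: 1 h pretreatment, 16 h stimulation, 37 °C; system: HEK-293 cells with stable firefly luciferase reporter driven by four HIV NF-kB elements; doses: 3 µM once, 0.30% DMSO; measured by: luciferase luminescence; control set: DMSO and 10 µM reference inhibitor; repeats: single test; reagent: PMA plus ionomycin mix as NF-kB-activating stimulus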
Numbers without * were called inactive; i = inactive; . = not tested or not shown.

SMILES | DAT uptake mod | D1 allo mod | M1 antagonist | BAP1 inh | M1 ag | HEK293 NFkB inh
N#Cc1nc(COc2ccccc2)oc1NCCCn1ccnc1 | 0.051 | 0.1 | 0.34* | i | -0.16 | -2
O=C(Nc1ncc(Cc2ccccc2)s1)C1CCCO1 (stereo not given) | -0.36 | -3.7* | -0.89 | i | 0.17 | -30
COc1ccc2c(c1)c1ncn(CCN3CCCC3)c(=O)c1n2C | -0.15 | -1.9 | -0.23 | . | -0.011 | 24
O=C(Nc1cccc(NC(=O)c2cccs2)c1)c1ccco1 | -0.014 | -0.008 | -0.4 | i | 2.2 | -7
COc1ccccc1Nc1nc(-c2sc(NC(=O)CC(C)C)nc2C)cs1 | 2.7* | . | . | . | . | .
O=C1C2Sc3[nH]c(=O)sc3C(c3ccccc3)C2C(=O)N1c1ccccc1 (stereo not given) | 1.7 | . | . | . | . | .
CC(C)(C)c1ccc(C(=O)Nc2cccc(NC(=O)c3cccc4ccccc34)c2)cc1 | . | . | . | i | . | .
NC1=NC[C@H](Cc2ccccc2)N1CCc1cccc(F)c1 | 0.6 | . | . | . | . | .
CCOc1ccc(S(=O)(=O)NCc2ccncc2)cc1 | -2.7* | . | . | . | . | .
Cc1cc(=O)n2ccc(CN3CCOCC3)c(O)c2n1 | . | . | . | i | . | .
Cc1cc2cc(CCNC(=O)c3c(-c4ccccc4Cl)noc3C)c(=O)[nH]c2cc1C | -0.24 | -3.7* | 0.38 | i | 2 | 6
O=C1C(Nc2ccccc2)=C(N2CCCCC2)C(=O)c2ccccc21 | -5* | . | . | . | . | .
CCOC(=O)c1[nH]c2ccc(OC)cc2c1NC(=O)NC(C)C | -0.98 | . | . | . | . | .
Cn1c(C(=O)NCCCN2CCCC2=O)cc2c(=O)n(C)c3ccccc3c21 | 0.85 | 0.018 | 0.53 | i | 0.71 | 8
OCCN(CCO)c1ncnc2c1sc1nc(N3CCOCC3)c3c(c12)CCCC3 | 4.1* | . | -1.9 | i | 4.9 | .
O=C(CCNc1n[nH]c(=O)[nH]c1=O)N1CCOCC1 | -3.4* | . | -0.26 | i | -0.2 | 2
CCc1ccc(NC2=C(Cl)C(=O)N(c3ccccc3Cl)C2=O)cc1 | . | . | . | i | . | .
CN1CCN(CCCNC(=O)c2cn(C3CCCCC3)c(=O)c3c2c2ccccc2n3C)CC1 | 0.28 | -0.065 | 0.36 | . | -0.44 | 10
CCOc1ccc(CCNC(=O)c2ccc(N3CCCC3=O)cc2)cc1OCC | -7.7* | . | . | . | . | .
O=C(Nc1ccc2nc(SCc3ccc(Cl)cc3)sc2c1)c1ccccc1C(=O)N1CCOCC1 | -7.1* | . | . | . | . | .
COc1cc(CO)cc(Br)c1OCc1cccnc1 | -0.97 | -3.1* | . | i | . | 1
C=CCc1ccccc1OCC(O)CNC(C)C (stereo not given) | -0.77 | -1.6 | -0.56 | i | 1 | .
COC(=O)Nc1ccccc1C(=O)N1CCCCC1 | -2.7* | -0.53 | 0.077 | i | -0.12 | 23
Cc1nnc(NC(=O)CSc2nnc3scc(-c4ccc(C)c(C)c4)n23)s1 | 0.42 | 1 | -0.36 | i | -0.65 | 23
O=C(Nc1nncs1)c1c(F)c(F)c(F)c(F)c1F | -1.2 | -0.065 | 1* | i | -0.58 | 1
SMILES | DAT uptake mod | D1 allo mod | M1 antagonist | BAP1 inh | M1 ag | HEK293 NFkB inh
Cc1nc(N2CCCCC2)c2ccsc2n1 | -0.56 | . | . | . | . | .
O=C1CC(c2ccc(F)cc2)Cc2nc(N3CCN(c4ccccc4)CC3)ncc21 (stereo not given) | -0.13 | -0.056 | 0.21 | . | 2.7 | 4
O=S(=O)(Nc1nc2ccccc2nc1NCc1ccco1)c1ccc(Cl)cc1 | -0.34 | -3.5* | -0.97 | i | -0.37 | 15
Cc1nc2ccccc2c2oc(C(=O)N3CCc4ccccc4C3)cc12 | 1.6 | -0.061 | 0.72 | i | 6* | 8
COc1cc2ccccc2cc1C(=O)Nc1nnc(-c2ccc(F)cc2)s1 | . | . | . | i | . | .
CCOC(=O)C1CCCN(c2nc3ccccc3nc2C(C#N)C(=O)OC(C)COC)C1 (stereo not given) | . | . | -1.7 | i | 2.9 | .
CCOC(=O)C1CCN(C(=O)C2CCN(c3nc4ccc(OC)cc4s3)CC2)CC1 | -8.2* | . | -0.53 | . | -1.7 | -2
CCCCCn1c(NC2CCCCC2)nc2c1c(=O)[nH]c(=O)n2C | 2.9* | 5.7* | -0.054 | i | 0.33 | 12
NC(=O)c1ccccc1NC(=O)c1ccccc1CCc1ccccc1 | . | . | . | i | . | .
Cc1ccc(-c2nsc3c(N4CCC(C(N)=O)CC4)ncnc23)cc1 | . | . | -0.39 | i | -0.18 | 42*
Cc1ccc(NC(=O)CSc2nnc(CSc3nc(C)cc(C)n3)n2Cc2ccco2)c(C)c1 | 2.7* | 1.3 | -0.03 | i | 1.9 | 17
O=C(Nc1nc2ccc(Cl)cc2s1)c1cccc([N+](=O)[O-])c1 | . | . | . | i | . | .
Cc1ccc(NS(=O)(=O)c2ccc(N)cc2)nc1 | . | . | . | i | . | .
O=C(Nc1nc2cc3c(cc2s1)OCO3)C1=COCCO1 | -1.1 | -8.3* | -0.62 | i | -0.25 | 18
COc1ccc(-c2cc(C(F)(F)F)n3nc(C(=O)N4CCCCCC4)c(Cl)c3n2)cc1OC | . | . | . | i | . | .
Cc1ccc(NC(=O)c2cc3c(=O)oc4ccccc4c3s2)cc1C | . | . | . | i | . | .
COC(=O)c1sc2ccccc2c1NC(=O)c1ccc(OC)cc1OC | . | . | . | i | . | .
O=C(Nc1ccc2[nH]c3c(c2c1)CCCC3)c1ccco1 | 1.6 | -0.013 | -0.16 | i | 3* | -8
COCc1nc(-c2cc(Br)ccc2OC)no1 | 2.9* | 1.6 | . | i | . | 11
CCOc1c2ccc(C(=O)NCc3ccc(C)cc3)cc2nn1CC | 3.2* | . | . | . | . | .
Cc1ccc(-n2ncc(C#N)c2/N=C/N2CCN(C)CC2)cc1 | 0.23 | 0.00058 | -0.17 | i | 0.058 | -7
Cc1cc(NC(=O)c2cnn3cccnc23)no1 | 0.28 | -0.62 | 0.81* | i | 0.07 | 10
COCCOC(=O)c1c(C)nc(SCC(=O)Nc2cccc3ccccc23)c(C#N)c1-c1ccco1 | -8.2* | . | . | . | . | .
CN(C1CCCCC1)S(=O)(=O)c1ccc(NC(=O)C2CCCCC2)cc1 | -0.61 | . | . | . | . | .
O=C(Nc1nc(-c2ccc(F)cc2)cs1)c1ccc(Oc2ccccc2)cc1 | . | . | . | i | . | .
CCCCCn1c(N2CCC(Cc3ccccc3)CC2)nc2c1c(=O)[nH]c(=O)n2C | 1.6 | -0.89 | -1.1 | i | 0.96 | 7
O=c1c(-c2ccc(Cl)cc2)[n+]([O-])c2ccccc2n1O | 0.84 | . | -0.71 | i | 28* | .
O=C1/C(=C/Nc2ccc3c(c2)OCO3)CCc2ccccc21 | -0.0077 | -6.1* | -0.18 | i | 0.97 | -13
CCOC(=O)c1nnc(-c2ccc(C)cc2)nc1Oc1ccc(Cl)cc1Cl | -2.7* | . | . | . | . | .
